What was measured:
[1] = system: HeLa; assay: Antiproliferative activity against human HeLa cells by MTT assay; type: functional, cell-based
In short: (§1)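 Growth inhibition rate calculated per compound. IC₅₀ derived by curve fitting.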

[2] = system: HCT-116; assay: Antiproliferative activity against human HCT116 cells by MTT assay; type: functional, cell-based; in short: as §1
[3] = system: A2780; assay: Antiproliferative activity against human A2780 cells by MTT assay; type: functional, cell-based; in short: as §1
[4] = system: MDA-MB-231; assay: Antiproliferative activity against human MDA-MB-231 cells by MTT assay; type: functional, cell-based; in short: as §1
[5] = Inhibition of pig brain tubulin polymerization measured every 1 min for 20 mins by spectrophotometric analysis; set-up: species or system Sus scrofa

Row | Compound | IC50 [1] | IC50 [2] | IC50 [3] | IC50 [4] | IC50 [5]
1 | COc1cc(C2C(=O)NC(=O)N2c2ccc(C)c(C)c2)cc(OC)c1OC (stereo not given) | 620 nM | 475 nM | 627 nM | 835 nM | 
2 | COc1ccc(N2C(=O)NC(=O)C2c2cc(OC)c(OC)c(OC)c2)cc1[N+](=O)[O-] (stereo not given) | 4740 nM |  | 9700 nM |  | 
3 | COc1cc(C2C(=O)NC(=O)N2c2ccccc2)cc(OC)c1OC (stereo not given) | > 50000 nM |  | > 50000 nM |  | 
4 | COc1cc(C2C(=O)NC(=O)N2c2ccc(C)c([N+](=O)[O-])c2)cc(OC)c1OC (stereo not given) | 5450 nM |  | 2890 nM |  | 
5 | COc1ccc(N2C(=O)N(C)C(=O)C2c2cc(OC)c(OC)c(OC)c2)cc1O (stereo not given) | 429 nM | 386 nM | 353 nM | 301 nM | 
6 | COc1ccc(N2C(=O)NC(=O)C2c2cc(OC)c(OC)c(OC)c2)cc1 (stereo not given) | 2820 nM |  | 2140 nM |  | 
7 | COc1ccc(N2C(=O)N(C)C(=O)[C@H]2c2cc(OC)c(OC)c(OC)c2)cc1N | 81 nM | 157 nM | 97 nM | 125 nM | 
8 | COc1ccc(N2C(=O)NC(=O)C2c2cc(OC)c(OC)c(OC)c2)cc1OS(=O)(=O)F (stereo not given) | 6760 nM |  | 4520 nM |  | 
9 | COc1cc(C2C(=O)N(C)C(=O)N2c2ccc(C)c(C)c2)cc(OC)c1OC (stereo not given) | 363 nM | 307 nM | 533 nM | 493 nM | 
10 | COc1ccc(/C=C\c2cc(OC)c(OC)c(OC)c2)cc1O [COMBRETASTATIN A4] | 7 nM |  | 5 nM | 2 nM | 6600 nM
11 | COc1ccc(C2C(=O)NC(=O)N2c2cc(OC)c(OC)c(OC)c2)cc1O (stereo not given) | > 50000 nM |  | > 50000 nM |  | 
12 | COc1ccc(N2C(=O)NC(=O)C2c2cc(OC)c(OC)c(OC)c2)cc1N (stereo not given) | 584 nM | 232 nM | 283 nM | 311 nM | 
13 | COc1ccc(N2C(=O)N(C)C(=O)C2c2cc(OC)c(OC)c(OC)c2)cc1F (stereo not given) | 516 nM | 527 nM | 555 nM | 452 nM | 
14 | COc1ccc(N2C(=O)NC(=O)C2c2cc(OC)c(OC)c(OC)c2)cc1F (stereo not given) | 771 nM | 630 nM | 745 nM | 727 nM | 
15 | COc1ccc(N2C(=O)N(C)C(=O)[C@@H]2c2cc(OC)c(OC)c(OC)c2)cc1N | 399 nM | 355 nM | 305 nM | 582 nM | 
16 | COc1cc(C2C(=O)NC(=O)N2c2cnc3ccccc3c2)cc(OC)c1OC (stereo not given) | > 50000 nM |  | > 50000 nM |  | 
